Source: ChEMBL document CHEMBL1130253 (J Med Chem, 1997)
Blank lines part the entries; values can stand above or below the molecule they belong to.

Assays:
[1] = tested on: CCRF-CEM; experiment: Concentration required to inhibit against HIV strain IIIB in CEM cell; format: functional; conditions: Homo sapiens, read-out: ED50 (the source's name)
[2] = Minimum cellular toxicity against the HIV strain IIIB in CEM cells was determined; format: cell-based, CCRF-CEM; conditions: human, read-out: TD50 (the source's name)
[3] = target: Human immunodeficiency virus type 1 protease (Human immunodeficiency virus 1, UniProt Q72874); experiment: Inhibitory activity against HIV-1 protease
[4] = Elimination rate constant of the compound(25 mg/kg) administered orally in marmoset; format: ADME, organism-based; conditions: callithrix, in vivo, po, read-out: T1/2 el (converted)
In short: (§1)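 Male Sprague-Dawley rats (n = 3), beagle dogs (1M/1F), female cynomolgus monkeys and marmosets (1M/1F). Dosed 12.5–25 mg/kg iv or 25–50 mg/kg oral in 5% dextrose, or propylene glycol:water 50:50 for marmosets. Fasted groups fasted overnight. Venous blood sampled predose to 48 h. Plasma stored at -20 °C, extracted and assayed by HPLC-UV. Mean (SD) reported for rats.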

[5] = Oral bioavailability (25 mg/kg) in monkey; format: ADME, organism-based; conditions: primates, in vivo; in short: as §1
[6] = tested on: Homo sapiens; experiment: The maximum plasma concentration (800 mg/kg) administered orally in human; format: ADME, organism-based; design: route oral; conditions: in vivo, po
In short: (§2)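 Healthy human volunteers given single oral doses of 100–800 mg with food. Plasma PK parameters reported as mean ± SD of four subjects per dose. Tmax reported as median.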

[7] = Oral bioavailability (50 mg/kg) in rat; format: ADME, organism-based; conditions: in vivo; in short: as §1
[8] = The maximum time for retention (12.5 mg/kg) administered intravenously in marmoset; format: ADME, organism-based; conditions: callithrix, in vivo, iv; in short: as §1
[9] = Oral bioavailability (50 mg/kg) in fasted rat; format: ADME, organism-based; conditions: in vivo; in short: as §1
[10] = The maximum time for retention (30 mg/kg) administered orally in dog; format: ADME, organism-based, Canis lupus familiaris; conditions: in vivo, po
In short: (§3)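 Plasma pharmacokinetics in male Sprague-Dawley rats (n = 3), beagle dogs (1 male, 1 female), female cynomolgus monkeys (2) and marmosets (1 male, 1 female). Single iv (12.5-25 mg/kg) or oral (25-50 mg/kg) dose. Vehicle was 5% dextrose for rat, dog and monkey, and propylene glycol:water (50:50) for marmoset. Venous blood was drawn predose and up to 48 h. Plasma was stored at -20 °C, extracted and assayed by HPLC-UV. Values are means.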

[11] = The area under curve (25 mg/kg) administered orally in marmoset; format: ADME, organism-based; conditions: callithrix, in vivo, po; in short: as §1
[12] = Elimination rate constant of the compound(12.5 mg/kg) administered intravenously in marmoset; format: ADME, organism-based; conditions: callithrix, in vivo, iv, read-out: T1/2 el (converted); in short: as §1
[13] = The maximum time for retention (400 mg) administered orally in human; conditions: in vivo, po
[14] = The area under curve (12.5 mg/kg) administered intravenously in monkey; format: ADME, organism-based; conditions: simiiformes, in vivo, iv; in short: as §1
[15] = The maximum time for retention (200 mg) administered orally in human; conditions: in vivo, po
[16] = Elimination rate constant of the compound(200 mg/kg) administered orally in human; format: ADME, organism-based; conditions: in vivo, po, read-out: T1/2 el (converted); in short: as §2
[17] = The maximum plasma concentration (12.5 mg/kg) administered intravenously in monkey; format: ADME, organism-based; design: dose 12.5 mg/kg, route intravenous; conditions: simiiformes, iv; in short: as §1
[18] = The area under curve (25 mg/kg) administered orally in monkey; format: ADME, organism-based; conditions: simiiformes, in vivo, po; in short: as §1
[19] = The area under curve (100 mg/kg) administered orally in humans; format: ADME, organism-based; conditions: human, in vivo, po; in short: as §2
[20] = The maximum plasma concentration (50 mg/kg) administered orally in rat; format: ADME, organism-based; design: dose 50 mg/kg, route oral; conditions: po; in short: as §1
[21] = The maximum plasma concentration (12.5 mg/kg) administered intravenously in marmoset; format: ADME, organism-based; design: dose 12.5 mg/kg, route intravenous; conditions: callithrix, iv; in short: as §1
[22] = The maximum plasma concentration (25 mg/kg) administered orally in marmoset; format: ADME, organism-based; design: dose 25 mg/kg, route oral; conditions: callithrix, po; in short: as §1
[23] = tested on: Homo sapiens; experiment: The maximum time for retention (800 mg) administered orally in human; conditions: in vivo, po
[24] = The area under curve (12.5 mg/kg) administered intravenously in marmoset; format: ADME, organism-based; conditions: callithrix, in vivo, iv; in short: as §1
[25] = The maximum plasma concentration (100 mg/kg) administered orally in human; format: ADME, organism-based; design: route oral; conditions: po; in short: as §2
[26] = The maximum plasma concentration (25 mg/kg) administered orally in monkey; format: ADME, organism-based; design: dose 25 mg/kg, route oral; conditions: simiiformes, po; in short: as §1
[27] = The area under curve (400 mg/kg) administered orally in humans; format: ADME, organism-based; conditions: human, in vivo, po; in short: as §2
[28] = The maximum plasma concentration (25 mg/kg) administered intravenously in rat; format: ADME, organism-based; design: dose 25 mg/kg, route intravenous; conditions: iv; in short: as §1
[29] = The maximum plasma concentration (30 mg/kg) administered orally in dog; format: ADME, organism-based, Canis lupus familiaris; design: dose 30 mg/kg, route oral; conditions: po; in short: as §1
[30] = The maximum time for retention (25 mg/kg) administered orally in marmoset; format: ADME, organism-based; conditions: callithrix, in vivo, po; in short: as §3
[31] = Oral bioavailability (30 mg/kg) in dog; format: ADME, organism-based, Canis lupus familiaris; conditions: in vivo; in short: as §1
[32] = The maximum plasma concentration (15 mg/kg) administered intravenously in dog; format: ADME, organism-based, Canis lupus familiaris; design: dose 15 mg/kg, route intravenous; conditions: iv; in short: as §1
[33] = Elimination rate constant of the compound(100 mg) administered orally in human; conditions: in vivo, po, read-out: T1/2 el (converted)
[34] = The maximum plasma concentration (400 mg/kg) administered orally in human; format: ADME, organism-based; design: route oral; conditions: po; in short: as §2
[35] = The area under curve (50 mg/kg) administered orally in rat; format: ADME, organism-based; conditions: in vivo, po; in short: as §1
[36] = The maximum time for retention (100 mg) administered orally in human; conditions: in vivo, po
[37] = The area under curve (25 mg/kg) administered intravenously in rat; format: ADME, organism-based; conditions: in vivo, iv; in short: as §1
[38] = The area under curve (15 mg/kg) administered intravenously in dog; format: ADME, organism-based, Canis lupus familiaris; conditions: in vivo, iv; in short: as §1
[39] = The area under curve (30 mg/kg) administered orally in dog; format: ADME, organism-based, Canis lupus familiaris; conditions: in vivo, po; in short: as §1
[40] = Elimination rate constant of the compound(25 mg/kg) administered intravenously in rat; format: ADME, organism-based; conditions: in vivo, iv, read-out: T1/2 el (converted); in short: as §1
[41] = tested on: Homo sapiens; experiment: The area under curve (800 mg/kg) administered orally in humans; format: ADME, organism-based; conditions: in vivo, po; in short: as §2
[42] = Elimination rate constant of the compound(12.5 mg/kg) administered intravenously in rmonkey; format: ADME, organism-based; conditions: simiiformes, in vivo, iv, read-out: T1/2 el (converted); in short: as §1
[43] = The maximum plasma concentration (50 mg/kg) administered orally in fasted rat; format: ADME, organism-based; design: dose 50 mg/kg, route oral; conditions: po; in short: as §1
[44] = The maximum time for retention (50 mg/kg) administered orally in fasted rat; format: ADME, organism-based; conditions: in vivo, po
In short: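 Male Sprague-Dawley rats (n = 3) were fasted overnight, then given a single oral dose (25-50 mg/kg range) in 5% dextrose. Jugular, femoral or cephalic blood was sampled predose and up to 48 h. Plasma was separated at once, held at -20 °C, extracted and quantified by HPLC with UV detection. Values are the mean of three rats.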

[45] = The maximum time for retention (25 mg/kg) administered intravenously in rat; format: ADME, organism-based; conditions: in vivo, iv; in short: as §3
[46] = Elimination rate constant of the compound(400 mg/kg) administered orally in human; format: ADME, organism-based; conditions: in vivo, po, read-out: T1/2 el (converted); in short: as §2
[47] = The area under curve (50 mg/kg) administered orally in fasted rat; format: ADME, organism-based; conditions: in vivo, po; in short: as §1
[48] = Elimination rate constant of the compound(25 mg/kg) administered orally in monkey; format: ADME, organism-based; conditions: simiiformes, in vivo, po, read-out: T1/2 el (converted); in short: as §1
[49] = The maximum plasma concentration (200 mg/kg) administered orally in human; format: ADME, organism-based; design: route oral; conditions: po; in short: as §2
[50] = Elimination rate constant of the compound(15 mg/kg) administered intravenously in dog; format: ADME, organism-based, Canis lupus familiaris; conditions: in vivo, iv, read-out: T1/2 el (converted); in short: as §1
[51] = The maximum time for retention (25 mg/kg) administered orally in monkey; format: ADME, organism-based; conditions: simiiformes, in vivo, po; in short: as §3
[52] = The maximum time for retention (50 mg/kg) administered orally in rat; format: ADME, organism-based; conditions: in vivo, po; in short: as §3
[53] = Elimination rate constant of the compound(800 mg/kg) administered orally in human; format: ADME, organism-based; conditions: in vivo, po; in short: as §2
[54] = Elimination rate constant of the compound(50 mg/kg) administered orally in fasted rat; format: ADME, organism-based; conditions: in vivo, po, read-out: T1/2 el (converted); in short: as §1
[55] = Oral bioavailability (25 mg/kg) in marmoset; format: ADME, organism-based; conditions: primates, in vivo; in short: as §1
[56] = The maximum time for retention (12.5 mg/kg) administered intravenously in monkey; format: ADME, organism-based; conditions: simiiformes, in vivo, iv; in short: as §1
[57] = Elimination rate constant of the compound(30 mg/kg) administered orally in dog; format: ADME, organism-based, Canis lupus familiaris; conditions: in vivo, po, read-out: T1/2 el (converted); in short: as §1
[58] = The maximum time for retention (15 mg/kg) administered intravenously in dog; format: ADME, organism-based, Canis lupus familiaris; conditions: in vivo, iv; in short: as §1

EC50 [1]: 970 nM
SMILES: Cc1c(O)cccc1C(=O)N[C@@H](CSc1ccc2ccccc2c1)[C@H](O)Cc1ccccc1C(=O)NC(C)(C)C

EC50 [1]: 33 nM
SMILES: Cc1c(O)cccc1C(=O)N[C@@H](Cc1ccccc1)[C@H](O)CN1C[C@H]2CCCC[C@H]2C[C@H]1C(=O)NC(C)(C)C
CC50 [2]: > 5000 nM

SMILES: Cc1c(O)cccc1C(=O)N[C@@H](CSc1ccc2ccccc2c1)[C@H](O)CN1C[C@H]2CCCC[C@H]2C[C@H]1C(=O)NC(C)(C)C
EC50 [1]: 100 nM
Ki [3]: 98 nM

EC50 [1]: 14 nM
half-life [4]: 2.04 h
bioavailability [5]: 9%
Cmax [6]: 3163 ng/mL
bioavailability [7]: 43%
Tmax [8]: 4.8 min
bioavailability [9]: 29%
Tmax [10]: 3 h
AUC [11]: 2890 ng·h/mL
half-life [12]: 1.23 h
Tmax [13]: 4 h
AUC [14]: 10400 ng·h/mL
Tmax [15]: 3 h
half-life [16]: 2.21 h
Cmax [17]: 7990 ng/mL
AUC [18]: 6290 ng·h/mL
AUC [19]: 1250 ng·h/mL
Cmax [20]: 1340 ng/mL
Cmax [21]: 5670 ng/mL
Cmax [22]: 840 ng/mL
T max [23]: 3.5 h
AUC [24]: 6630 ng·h/mL
Cmax [25]: 313 ng/mL
Cmax [26]: 1590 ng/mL
AUC [27]: 7560 ng·h/mL
Cmax [28]: 12700 ng/mL
Cmax [29]: 1220 ng/mL
Tmax [30]: 1 h
bioavailability [31]: 35%
Cmax [32]: 11900 ng/mL
half-life [33]: 1.72 h
Cmax [34]: 1580 ng/mL
AUC [35]: 6090 ng·h/mL
Tmax [36]: 3 h
AUC [37]: 7010 ng·h/mL
AUC [38]: 11200 ng·h/mL
AUC [39]: 13300 ng·h/mL
half-life [40]: 1.26 h
AUC [41]: 22200 ng·h/mL
half-life [42]: 1.47 h
Cmax [43]: 1470 ng/mL
Tmax [44]: 1.39 h
Tmax [45]: 3.6 min
half-life [46]: 2.28 h
AUC [47]: 4040 ng·h/mL
half-life [48]: 3 h
Cmax [49]: 439 ng/mL
half-life [50]: 1.18 h
Tmax [51]: 3 h
Tmax [52]: 2.82 h
T1/2 el [53]: 3.37 h
half-life [54]: 1.07 h
bioavailability [55]: 10%
Tmax [56]: 4.8 min
half-life [57]: 7.72 h
Tmax [58]: 4.8 min
SMILES: CS(=O)(=O)O.Cc1c(O)cccc1C(=O)N[C@@H](CSc1ccccc1)[C@H](O)CN1C[C@H]2CCCC[C@H]2C[C@H]1C(=O)NC(C)(C)C [NELFINAVIR MESYLATE]
